The source made the active and inactive calls. The rule behind the calls is not given here.
Key:
L6 = experiment: Cytotoxicity against rat L6 cells by Alamar blue assay; assay type: cell-based
Procedure, shortened: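 L6 rat myoblasts were run by the same Alamar Blue protocol as the trypanosome assay. Seven 3-fold serial dilutions were incubated 72 h at 37 °C, 5% CO₂, followed by 2–4 h with dye.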

Plasmodium falciparum = experiment: Antiplasmodial activity against chloroquine and pyrimethamine resistant Plasmodium falciparum K1 infected in human erythrocytes assessed as reduction in [3H]hypoxanthine incorporation measured after 24 hrs by liquid scintillation counting method; assay type: functional, organism-based
[1] = tested on: Trypanosoma brucei rhodesiense; experiment: Antitrypanosomal activity against Trypanosoma brucei rhodesiense STIB900 measured after 72 hrs by alamar blue dye based fluorimetry analysis; assay type: functional, organism-based; conditions: STIB900, 72 h
[2] = Selectivity index, ratio of IC50 for cytotoxicity against rat L6 cells to IC50 for antiplasmodial activity against chloroquine and pyrimethamine resistant Plasmodium falciparum K1 infected in human red blood cells; assay type: toxicity, cell-based; conditions: read-out: Selectivity Index
Procedure, shortened: (§1)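 SI = IC50(L6)/IC50(parasite): K1 P. falciparum for the antiplasmodial index, T. b. rhodesiense STIB900 for the antitrypanosomal index. L6 rat myoblasts were run as in the trypanosome assay: MEM with 2-mercaptoethanol and 15% heat-inactivated horse serum, seven 3-fold serial dilutions, 72 h at 37 °C in 5% CO2.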

[3] = Selectivity index, ratio of IC50 for cytotoxicity against rat L6 cells to IC50 for antitrypanosomal activity against Trypanosoma brucei rhodesiense STIB900; assay type: toxicity, cell-based; conditions: read-out: Selectivity Index; procedure, shortened: as §1
[4] = tested on: Trypanosoma brucei rhodesiense; experiment: Antitrypanosomal activity against Trypanosoma brucei rhodesiense STIB900 infected in mouse assessed as reduction in parasitemia by measuring time taken to cure at 25 mg/kg, po measured up to 60 days (reference value: 11 days); assay type: functional; conditions: time day <=60
[5] = tested on: Poly(dA-dT)oligonucleotide
[6] = tested on: Trypanosoma brucei rhodesiense; experiment: Antitrypanosomal activity against bloodstream form of Trypanosoma brucei rhodesiense STIB900 infected in mouse assessed as reduction in parasitemia by measuring time taken to cure at 5 mg/kg, ip measured up to 60 days (reference value: 11 days); assay type: functional; conditions: time day <=60
[7] = tested on: Poly(dA-dT)oligonucleotide; experiment: Binding affinity to poly (dA-dT) (unknown origin) by circular dichroism spectroscopy; assay type: nucleic-acid assay

Structure (SMILES) | IC50 (L6) | IC50 (Plasmodium falciparum) | IC50 [1] | selectivity ratio [2] | selectivity ratio [3] | Time [4] | ΔTm [5] | Time [6] | Activity [7]
CO/N=C(/N)c1ccc(Cc2ccc(Cc3ccc(/C(N)=N\OC)cc3)cc2)cc1 | 37300 nM | > 9500 nM | 12600 nM | > 3.9 |  |  |  |  | 
CO/N=C(\N)c1ccc(Oc2cccc(Oc3ccc(/C(N)=N\OC)cc3)n2)cc1 | 117000 nM |  | 26100 nM | 12.3 | 4.5 |  |  |  | 
CO/N=C(\N)c1cccc(Cc2ccc(Cc3ccc(/C(N)=N\OC)cc3)cc2)c1 | 32300 nM | > 9500 nM | 18700 nM | > 3.4 | 1.7 | 9.2 days |  |  | 
CO/N=C(\N)c1ccc(-c2ccc(Oc3ccc(/C(N)=N\OC)cc3)nc2)cc1 | 91000 nM |  | 14400 nM | 9.7 | 6.3 |  |  |  | 
N=C(N)c1ccc(Cc2ccc(-c3ccc(C(=N)N)cc3)cc2)cc1 | 4000 nM | 3 nM | 73 nM | 1330 | 54.8 |  | 9 °C | 22 days | 
N=C(N)c1ccc(Oc2cccc(Oc3ccc(C(=N)N)cc3)n2)cc1 | 99300 nM | 323 nM | 378 nM | 307 | 263 |  | 1.25 °C |  | 
N=C(N)c1ccc(Oc2ccc(-c3ccc(C(=N)N)cc3)cn2)cc1 | 2100 nM |  | 11 nM | 525 | 191 |  | 17.8 °C | >45.5 days | inactive
N=C(N)c1ccc(-c2ccc(-c3ccc(C(=N)N)cc3)o2)cc1 [FURAMIDINE] |  |  |  |  |  |  |  | 24 days | 
N=C(N)c1ccc(Cc2ccc(Cc3ccc(C(=N)N)cc3)o2)cc1 | 25000 nM |  | 27 nM | 1390 | 930 |  | 2.25 °C | 18.75 days | 
N=C(N)c1ccc(-c2ccc(Cc3cccc(C(=N)N)c3)cc2)cc1 | 2000 nM | 31 nM | 35 nM | 64.5 | 57.1 |  | 8.5 °C | 22.75 days | 
N=C(N)c1ccc(Cc2ccc(-c3ccc(C(=N)N)cc3)nc2)cc1 | 18100 nM | 11.2 nM | 41 nM | 1620 | 441 |  | 1 °C | >60 days | inactive
N=C(N)c1ccc(OCCCCCOc2ccc(C(=N)N)cc2)cc1 [PENTAMIDINE] |  |  |  |  |  |  |  | 20 days | 
CN(C)CCCC(=O)O/N=C(\N)c1ccc(Cc2ccc(-c3ccc(/C(N)=N\OC(=O)CCCN(C)C)cc3)cc2)cc1 | 1100 nM | 183 nM | 105 nM | 6 | 10.5 | 7 days |  |  | 
N=C(N)c1ccc(Cc2ccc(Cc3cccc(C(=N)N)c3)cc2)cc1 | 28300 nM |  | 15 nM | 1230 | 1890 |  | 0.5 °C | 15.5 days | 
CO/N=C(\N)c1cccc(Cc2ccc(-c3ccc(/C(N)=N\OC)cc3)cc2)c1 | 34800 nM | > 9500 nM | 16600 nM | 3.7 | 2.1 | 13 days |  |  | 
N=C(N)c1ccc(Cc2ccc(Cc3ccc(C(=N)N)cc3)cc2)cc1 | 19400 nM | 23 nM | 72 nM | 970 | 269 |  | 1 °C | 16.25 days | 

Source: ChEMBL document CHEMBL4825701, “New antiparasitic flexible triaryl diamidines, their prodrugs and aza analogues: Synthesis, in vitro and in vivo biological evaluation, and molecular modelling studies” (Eur J Med Chem, 2021)
